# Activity calls are given as the source filed them. No cut-off for these calls is given here.
# System: Rattus norvegicus
# Assay: Compound was tested for antiallergic activity in the rat passive cutaneous anaphylaxis (PCA) model after intraperitoneal administration at a dose 5 mg/kg; I denotes Inactive at 30 mg/kg
# Assay type: functional, organism-based
# Conditions: in the assay text read “Inactive at 5 mg/kg” for “Inactive at 30 mg/kg”
# Summary of the method: (§1)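 Rats passively sensitized by intradermal injection of antiserum dilutions at several back sites, 48 h before iv challenge with 1 mg ovalbumin in 1 mL saline with 0.25% Evans blue. Drug given ip as a suspension in 1% gum tragacanth/saline 10-15 min before challenge. Wheal diameter read 30 min later. Five rats per group. % inhibition taken against control minus extrapolated base value at the highest antiserum concentration. Student's t test.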
row,Structure (SMILES),inhibition
1,O=c1c2c(nc3ccc(-c4nnn[nH]4)cn13)CCS2,inactive
2,O=C(O)c1ccc2nc3c(c(=O)n2c1)CSC3,inactive

# System: Rattus norvegicus
# Assay: Antiallergic activity in the rat passive cutaneous anaphylaxis (PCA) model after intraperitoneal administration at a dose 5 mg/kg
# Assay type: functional
# Conditions: ip
# Summary of the method: as §1
row,Structure (SMILES),inhibition in vivo at 5 mg/kg [%]
1,O=c1c2c(nc3ccc(-c4nnn[nH]4)cn13)CSC2,100
2,Cc1cc2nc3ccc(C(=O)Nc4nn[nH]n4)cn3c(=O)c2s1,21
3,Cc1cc2c(=O)n3cc(C(=O)O)ccc3nc2s1,100
4,Cc1cc2c(=O)n3cc(C(=O)Nc4nn[nH]n4)ccc3nc2s1,25
5,Cc1sc(C)c2c(=O)n3cc(C(=O)O)ccc3nc12,70
6,O=C(Nc1nn[nH]n1)c1ccc2nc3ccsc3c(=O)n2c1,100
7,O=C(O)c1ccc2nc3ccsc3c(=O)n2c1,28
8,O=c1c2cscc2nc2ccc(-c3nnn[nH]3)cn12,100
9,Cc1cc2nc3ccc(-c4nnn[nH]4)cn3c(=O)c2s1,51
10,Cc1sc(C)c2c(=O)n3cc(C(=O)Nc4nn[nH]n4)ccc3nc12,50
11,O=C(O)c1ccc2nc3c(c(=O)n2c1)SCC3,46
12,O=C(Nc1nn[nH]n1)c1ccc2nc3cscc3c(=O)n2c1,49
13,O=c1c2sccc2nc2ccc(-c3nnn[nH]3)cn12,70
14,O=C(O)c1ccc2nc3cscc3c(=O)n2c1,41
15,Cc1cc2nc3ccc(C(=O)O)cn3c(=O)c2s1,61
16,Cc1cc2c(=O)n3cc(-c4nnn[nH]4)ccc3nc2s1,100
17,Cc1sc(C)c2c(=O)n3cc(-c4nnn[nH]4)ccc3nc12,47
18,O=C(Nc1nn[nH]n1)c1ccc2nc3c(c(=O)n2c1)CSC3,33

# System: Rattus norvegicus
# Assay: Compound was tested for antiallergic activity in the rat passive cutaneous anaphylaxis (PCA) model after intraperitoneal administration at a dose 10 mg/kg
# Assay type: functional
# Conditions: ip
# Summary of the method: as §1
row,Structure (SMILES),inhibition in vivo at 10 mg/kg [%]
1,O=C(O)c1cc(=O)c2c(OCC(O)COc3cccc4oc(C(=O)O)cc(=O)c34)cccc2o1 [CROMOLYN SODIUM],89

# From ChEMBL document CHEMBL1122637, “Synthesis and antiallergy activity of 10-oxo-10H-pyrido[1,2-a]thieno[3,2-d]pyrimidines and 10-oxo-10H-pyrido[1,2-a]thieno[3,4-d]pyrimidines” (1984)
